Test results taken from ChEMBL document CHEMBL3351225, “Design, synthesis, and structure-activity and structure-pharmacokinetic relationship studies of novel [6,6,5] tricyclic fused oxazolidinones leading to the discovery of a potent, selective, and orally bioavailable FXa inhibitor” (J Med Chem, 2014).

Tests used:
[1] = AUC (0 to infinity) in Sprague-Dawley rat at 3 mg/kg, iv; assay type: ADME, organism-based; design: time infinity, dose 3 mg/kg, route intravenous; settings: plasma
Procedure, shortened: (§1)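 Male Sprague-Dawley rats, 200−220 g, four per group. Vehicle was 5% DMSO + 5% Tween-80 in 90% saline. The reference drug was given in 10% DMSO + 10% Tween-80 + 80% PEG400 (40% solution in saline). Serial retrobulbar vein samples were quantified by LC-MS. Parameters came from noncompartmental analysis of mean plasma concentrations.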

[2] = Volume of distribution at steady state in Sprague-Dawley rat at 3 mg/kg, iv; assay type: ADME, organism-based; design: dose 3 mg/kg, route intravenous; settings: in vivo, read-out: Vdss; procedure, shortened: as §1
[3] = Elimination half life in Sprague-Dawley rat at 10 mg/kg, po; assay type: ADME, organism-based; design: dose 10 mg/kg, route oral; settings: in vivo, read-out: beta t1/2 (converted); procedure, shortened: as §1
[4] = Cmax in Sprague-Dawley rat at 10 mg/kg, po; assay type: ADME, organism-based; design: dose 10 mg/kg, route oral; settings: in vivo; procedure, shortened: as §1
Prothrombin = Prothrombin (Homo sapiens, UniProt P00734); test: Inhibition of human factor 2a using L-pyro-Glu-Pro-ArgpNA, S-2366 chromogenic substrate
Procedure, shortened: (§2)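 Human enzyme and inhibitor were premixed and preincubated, then the chromogenic substrate was added. Substrate levels: 300 μM S-2765 (FXa, trypsin); 200 μM S-2366 (FIIa); 2 mM S-2366 (FVIIa, FXIa). pNA release was monitored continuously at 405 nm for 20 min at 37 °C. IC50 was obtained by nonlinear regression.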

Coagulation factor VII = target: T1, Coagulation factor VII (Homo sapiens, UniProt P08709); test: Inhibition of human factor 7a using S-2366 chromogenic substrate; procedure, shortened: as §2
T1 sequence (P08709 whole entry): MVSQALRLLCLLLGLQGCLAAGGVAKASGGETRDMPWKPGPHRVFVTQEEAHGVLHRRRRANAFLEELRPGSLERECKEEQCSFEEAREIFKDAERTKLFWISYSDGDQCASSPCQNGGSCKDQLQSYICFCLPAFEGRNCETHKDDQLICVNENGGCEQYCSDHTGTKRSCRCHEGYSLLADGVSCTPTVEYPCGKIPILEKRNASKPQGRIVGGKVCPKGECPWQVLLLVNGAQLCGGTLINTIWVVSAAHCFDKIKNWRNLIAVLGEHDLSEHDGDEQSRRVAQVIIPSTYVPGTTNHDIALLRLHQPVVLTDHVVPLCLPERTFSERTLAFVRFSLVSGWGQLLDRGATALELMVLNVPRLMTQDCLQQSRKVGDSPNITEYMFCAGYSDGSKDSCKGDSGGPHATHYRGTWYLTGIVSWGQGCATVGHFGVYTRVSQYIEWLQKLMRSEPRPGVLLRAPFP

Coagulation factor IX = Coagulation factor IX (Homo sapiens, UniProt P00740); test: Inhibition of human factor 9a using CH3SO2-(D)CHG Gly-Arg-pNA, Biophen-CS51 chromogenic substrate
Chain of Coagulation factor IX (P00740 47-191 limits assumed): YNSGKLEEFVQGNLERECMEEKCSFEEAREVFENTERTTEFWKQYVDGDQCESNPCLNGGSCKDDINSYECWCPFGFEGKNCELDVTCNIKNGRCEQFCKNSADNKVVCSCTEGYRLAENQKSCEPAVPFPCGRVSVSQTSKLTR
Chain of Coagulation factor IX (P00740 227-461 limits assumed): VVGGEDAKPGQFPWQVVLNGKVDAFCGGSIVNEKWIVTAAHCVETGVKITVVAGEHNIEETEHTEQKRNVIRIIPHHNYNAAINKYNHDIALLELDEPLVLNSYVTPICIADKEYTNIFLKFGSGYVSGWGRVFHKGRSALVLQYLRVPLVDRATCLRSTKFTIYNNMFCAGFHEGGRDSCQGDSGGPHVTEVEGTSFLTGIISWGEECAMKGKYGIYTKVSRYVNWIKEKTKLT

[5] = Oral bioavailability in Sprague-Dawley rat at 10 mg/kg; assay type: ADME, organism-based; settings: in vivo; procedure, shortened: as §1
Coagulation factor X = Coagulation factor X (Homo sapiens, UniProt P00742); test: Inhibition of human factor 10a using N-Z-D-Arg-Gly-Arg-pNA, S-2765 chromogenic substrate
Chain of Coagulation factor X (P00742 41-179 limits assumed): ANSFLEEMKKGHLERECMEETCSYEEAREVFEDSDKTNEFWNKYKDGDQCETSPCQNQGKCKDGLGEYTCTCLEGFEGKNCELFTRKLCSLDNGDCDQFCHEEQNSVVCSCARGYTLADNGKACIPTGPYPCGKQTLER
Chain of Coagulation factor X (P00742 235-488 limits assumed): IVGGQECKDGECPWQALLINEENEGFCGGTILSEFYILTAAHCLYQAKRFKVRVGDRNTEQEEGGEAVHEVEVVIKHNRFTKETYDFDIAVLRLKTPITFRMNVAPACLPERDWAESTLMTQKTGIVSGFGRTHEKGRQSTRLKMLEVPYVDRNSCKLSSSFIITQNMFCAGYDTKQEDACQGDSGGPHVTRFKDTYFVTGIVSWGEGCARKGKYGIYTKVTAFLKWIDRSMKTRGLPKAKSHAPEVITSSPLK

Coagulation factor XI = Coagulation factor XI (Homo sapiens, UniProt P03951); test: Inhibition of human factor 11a using S-2366 chromogenic substrate; procedure, shortened: as §2
Chain of Coagulation factor XI (P03951 19-387 limits assumed): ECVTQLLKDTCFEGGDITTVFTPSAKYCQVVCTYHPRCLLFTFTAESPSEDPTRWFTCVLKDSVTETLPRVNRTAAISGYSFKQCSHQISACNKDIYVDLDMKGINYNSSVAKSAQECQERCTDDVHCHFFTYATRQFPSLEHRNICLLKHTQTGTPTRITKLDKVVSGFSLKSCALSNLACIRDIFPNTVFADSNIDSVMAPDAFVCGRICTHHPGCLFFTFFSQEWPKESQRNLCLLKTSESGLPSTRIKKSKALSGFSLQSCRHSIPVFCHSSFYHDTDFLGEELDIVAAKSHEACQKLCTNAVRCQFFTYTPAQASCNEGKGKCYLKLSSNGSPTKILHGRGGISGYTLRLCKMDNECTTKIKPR
Chain of Coagulation factor XI (P03951 388-625 limits assumed): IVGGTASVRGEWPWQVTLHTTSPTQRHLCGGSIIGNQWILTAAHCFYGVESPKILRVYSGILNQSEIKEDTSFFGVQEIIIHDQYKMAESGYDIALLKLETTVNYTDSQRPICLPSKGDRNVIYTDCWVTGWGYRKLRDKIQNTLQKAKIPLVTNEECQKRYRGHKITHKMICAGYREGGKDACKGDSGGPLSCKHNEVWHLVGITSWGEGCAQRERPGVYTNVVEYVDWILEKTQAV

Plasma [6] = test: Anticoagulant activity in citrated rabbit plasma assessed as drug concentration required to double plasma clotting time preincubated for 10 mins at 37 degC by coagulometry; assay type: functional, Oryctolagus cuniculus
Procedure, shortened: (§3)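 Test compound or DMSO added to citrated rabbit plasma (3.8% sodium citrate, 10:90 v/v) and preincubated 10 min at 37 °C. PT and aPTT clotting times measured on a coagulometer with commercial kits. Activity expressed as the concentration needed to double plasma clotting time (CT2, μM).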

Plasma [7] = test: Anticoagulant activity in citrated rabbit plasma assessed as activated partial thromboplastin time preincubated for 10 mins at 37 degC by coagulometry; assay type: functional, Oryctolagus cuniculus; procedure, shortened: as §3
[8] = AUC (0 to infinity) in Sprague-Dawley rat at 10 mg/kg, po; assay type: ADME, organism-based; design: time infinity, dose 10 mg/kg, route oral; settings: plasma; procedure, shortened: as §1
[9] = Elimination half life in Sprague-Dawley rat at 3 mg/kg, iv; assay type: ADME, organism-based; design: dose 3 mg/kg, route intravenous; settings: in vivo, read-out: beta t1/2 (converted); procedure, shortened: as §1
[10] = Plasma clearance in Sprague-Dawley rat at 3 mg/kg, iv; assay type: ADME, organism-based; design: dose 3 mg/kg, route intravenous; procedure, shortened: as §1
Trypsin = Trypsin (Homo sapiens, UniProt P07477+P07478+P35030); test: Inhibition of human trypsin using N-Z-D-Arg-Gly-Arg-pNA, S-2765 chromogenic substrate; assay type: protein assay; procedure, shortened: as §2
[11] = Tmax in Sprague-Dawley rat at 10 mg/kg, po; assay type: ADME, organism-based; design: dose 10 mg/kg, route oral; settings: in vivo; procedure, shortened: as §1
[12] = Cmax in Beagle dog at 1 mg/kg, po; assay type: ADME, organism-based, Canis lupus familiaris; design: dose 1 mg/kg, route oral; settings: in vivo
Procedure, shortened: (§4)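 Male dogs, three per group. Dosed orally at 1 mg/kg or by intravenous infusion at 0.5 mg/kg. Vehicle was 5% DMSO + 5% Tween-80 in 90% saline, or 10% DMSO + 10% Tween-80 + 80% PEG400 for the reference drug. Foreleg blood samples were quantified by LC-MS. Parameters came from noncompartmental analysis of mean plasma concentrations.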

[13] = AUC (0 to infinity) in Beagle dog at 1 mg/kg, po; assay type: ADME, organism-based, Canis lupus familiaris; design: time infinity, dose 1 mg/kg, route oral; settings: plasma; procedure, shortened: as §4
Rattus norvegicus [14] = test: Induction of tail bleeding in rat assessed as prolongation of bleeding time dosed orally 60 mins before surgery; assay type: organism-based; settings: in vivo, po, 1 h
Procedure, shortened: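 Anesthetized rats were dosed orally with compound suspended in 0.5% CMC-Na, or vehicle, 60 min before the tail was transected 4 mm from the tip. The tail was immersed vertically in saline at 37 °C. Bleeding time was taken as the point when flow ceased for >30 s, with a 30 min maximum.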

Rattus norvegicus [15] = test: Antithrombotic activity in rat model of FeCl3-induced venous thrombosis assessed as reduction in thrombus formation dosed orally 60 mins before thrombus formation; settings: po
[16] = Tmax in Sprague-Dawley rat at 3 mg/kg, po; assay type: ADME, organism-based; design: dose 3 mg/kg, route oral; settings: in vivo
[17] = Volume of distribution at steady state in Beagle dog at 0.5 mg/kg, iv; assay type: ADME, organism-based, Canis lupus familiaris; design: dose 0.5 mg/kg, route intravenous; settings: in vivo, read-out: Vdss; procedure, shortened: as §4
[18] = AUC (0 to infinity) in Sprague-Dawley rat at 3 mg/kg, po; assay type: ADME, organism-based; design: time infinity, dose 3 mg/kg, route oral; settings: plasma
[19] = Elimination half life in Beagle dog at 1 mg/kg, po; assay type: ADME, organism-based, Canis lupus familiaris; design: dose 1 mg/kg, route oral; settings: in vivo; procedure, shortened: as §4
[20] = Elimination half life in Beagle dog at 0.5 mg/kg, iv; assay type: ADME, organism-based, Canis lupus familiaris; design: dose 0.5 mg/kg, route intravenous; settings: in vivo; procedure, shortened: as §4
[21] = Plasma clearance in Beagle dog at 0.5 mg/kg, iv; assay type: ADME, organism-based, Canis lupus familiaris; design: dose 0.5 mg/kg, route intravenous; procedure, shortened: as §4
[22] = Tmax in Beagle dog at 1 mg/kg, po; assay type: ADME, organism-based, Canis lupus familiaris; design: dose 1 mg/kg, route oral; settings: in vivo; procedure, shortened: as §4
[23] = Elimination half life in Sprague-Dawley rat at 3 mg/kg, po; assay type: ADME, organism-based; design: dose 3 mg/kg, route oral; settings: in vivo, read-out: beta t1/2 (converted)
[24] = AUC (0 to infinity) in Beagle dog at 0.5 mg/kg, iv; assay type: ADME, organism-based, Canis lupus familiaris; design: time infinity, dose 0.5 mg/kg, route intravenous; settings: plasma; procedure, shortened: as §4
[25] = Oral bioavailability in Sprague-Dawley rat at 3 mg/kg; assay type: ADME, organism-based; settings: in vivo
[26] = Cmax in Sprague-Dawley rat at 3 mg/kg, po; assay type: ADME, organism-based; design: dose 3 mg/kg, route oral; settings: in vivo
[27] = Oral bioavailability in Beagle dog at 1 mg/kg; assay type: ADME, organism-based, Canis lupus familiaris; settings: in vivo; procedure, shortened: as §4
Rattus norvegicus [28] = test: Antithrombotic activity in rat model of arteriovenous shunt-induced thrombosis assessed as reduction in thrombus formation dosed orally 60 mins before shunt opening; settings: po

Row | Compound | AUC(0-inf) [1] | Vd [2] | half-life [3] | Cmax [4] | IC50 (Prothrombin) | IC50 (Coagulation factor VII) | IC50 (Coagulation factor IX) | bioavailability [5] | IC50 (Coagulation factor X) | IC50 (Coagulation factor XI) | Activity (Plasma [6]) | 2aPTT (Plasma [7]) | AUC(0-inf) [8] | half-life [9] | clearance [10] | IC50 (Trypsin) | Tmax [11] | further results
1 | O=C(NC[C@@H]1OC(=O)N2c3ccc(N4CCOCC4=O)cc3NC[C@@H]12)c1ccc(Cl)s1 | 5700 ng·h/mL | 0.199 L/kg | 1.52 h | 565 ng/mL | > 100 µM | > 100 µM | > 100 µM | 6.8% | 0.00506 µM | > 100 µM | 0.48 µM | 0.43 µM | 1350 ng·h/mL | 0.86 h | 9.22 mL/min/kg | > 100 µM | 0.44 h | –
2 | O=C(NC[C@@H]1OC(=O)N2c3ccc(N4CCOCC4=O)cc3CC[C@@H]12)c1ccc(Cl)s1 | 20400 ng·h/mL | 0.144 L/kg | 3.54 h | 3020 ng/mL | > 100 µM | > 100 µM | > 100 µM | 20.4% | 0.00471 µM | > 100 µM | 0.37 µM | 0.33 µM | 14200 ng·h/mL | 0.74 h | 2.48 mL/min/kg | > 100 µM | 2.3 h | –
3 | O=C(NC[C@@H]1OC(=O)N2c3ccc(N4CCOCC4=O)cc3S(=O)(=O)C[C@@H]12)c1ccc(Cl)s1 | 6120 ng·h/mL | 0.154 L/kg | 2.14 h | 917 ng/mL | – | – | – | 7.3% | 0.0174 µM | – | 0.47 µM | 0.76 µM | 1540 ng·h/mL | 0.54 h | 8.22 mL/min/kg | – | 0.38 h | –
4 | O=C(NC[C@H]1CN(c2ccc(N3CCOCC3=O)cc2)C(=O)O1)c1ccc(Cl)s1 [RIVAROXABAN] | 9980 ng·h/mL | 0.19 L/kg | – | – | – | – | – | – | – | – | 0.4 µM | 0.32 µM | – | 1.27 h | 5.05 mL/min/kg | – | – | Cmax [12]: 333 ng/mL; AUC(0-inf) [13]: 1000 ng·h/mL; Activity (Rattus norvegicus [14]): Dose-dependent effect; ED50 (Rattus norvegicus [15]): 4.86 mg/kg; Tmax [16]: 0.88 h; Vd [17]: 2.8 L/kg; AUC(0-inf) [18]: 2260 ng·h/mL; half-life [19]: 1.8 h; half-life [20]: 2.4 h; clearance [21]: 10 mL/min/kg; Tmax [22]: 0.7 h; half-life [23]: 2.9 h; AUC(0-inf) [24]: 916 ng·h/mL; bioavailability [25]: 21.3%; Cmax [26]: 850 ng/mL; bioavailability [27]: 68%; ED50 (Rattus norvegicus [28]): 3.72 mg/kg
